In ChEMBL document CHEMBL1154810, “Synthesis, characterization and biocidal activity of new organotin complexes of 2-(3-oxocyclohex-1-enyl)benzoic acid” (Eur J Med Chem, 2010) one finds MIC and IC50 data, which are given here for 7 compounds.

≈ marks a conversion by molar mass, not a printed value.

One assay has as its system Candida albicans. In words: Antimicrobial activity against Candida albicans ATCC 18804 after 48 hrs. The following applies: ATCC 18804, 48 h. It is filed as functional. The gist of the method: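 Broth microdilution MIC per NCCLS M27-A in RPMI 1640. Yeasts were pre-grown on Sabouraud medium, 24 h for C. albicans and 48 h for C. neoformans. Compound solution was added to wells, then incubated 37 °C for 48 h. Ketoconazol was the positive control and DMSO 1 and 2% in RPMI the negative controls. Triplicate runs. MIC was the lowest concentration giving an optically clear well, judged visually against the drug-free growth control.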
As a reminder, the MIC is the least concentration at which growth counts as inhibited. Low values mean a more susceptible organism, high ones a less susceptible organism. `CC(=O)N1CCN(c2ccc(OCC3COC(Cn4ccnc4)(c4ccc(Cl)cc4Cl)O3)cc2)CC1` (configuration not stated) [KETOCONAZOLE] registered an MIC of 0.24 µM (≈ 0.128 µg/mL).

The next assay has as its system HEK293. In words: Cytotoxicity against HEK293 cells after 24 hrs by MTT assay. It is filed as cell-based, Homo sapiens.
Conditions: not given
A general note: Formazan colour is commonly taken as a measure of viable cells.
As usually defined, the IC50 is the concentration that gives 50% inhibition. Low readings indicate greater potency in that assay, high ones weaker potency in that assay. In turn, CHLOROTRIMETHYLSTANNANE showed an IC50 of 8 nM. That is a single-digit nanomolar value.

Compound TRIBUTYLCHLOROSTANNANE yielded an IC50 of 40 nM.

Compound DICHLORODIPHENYLSTANNANE yielded an IC50 of 50 nM. This IC50 and that of the compound before are within 1.5-fold of each other.

The compound DICHLORODIMETHYLSTANNANE gave a 50% inhibitory concentration (IC50) of 10 nM.

For the compound CHLOROTRIPHENYLSTANNANE, the IC50 came to 10 nM.

For DIBUTYLDICHLOROSTANNANE, 30 nM corresponded to half-maximal inhibition (IC50).
